Measured values reported in the EternaBench riboswitch data.

System: MS2 coat protein
Test: apparent Kd, MS2 coat protein; higher = weaker binding; RNA-MaP array; FMN 200 µM where present
Procedure, shortened: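 Stalled E. coli RNA polymerase transcribed the designs on Illumina sequencing-chip clusters. SNAP-549-labelled MS2 coat protein was titrated from 0.7 or 1.5 nM, doubling to 3 µM, without and then with constant ligand, in 100 mM Tris-HCl pH 7.5, 80 mM KCl, 4 mM MgCl2, BSA, DTT, yeast tRNA and Tween-20. Per-cluster binding curves were fitted to green signal normalised to red-channel RNA signal and control-cluster median Fmax. The apparent Kd is the median of the filtered fits.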

[1] = designed as: OFF switch for flavin mononucleotide, no ligand
[2] = ligand present: flavin mononucleotide, designed as: OFF switch for flavin mononucleotide
[3] = designed as: ON switch for flavin mononucleotide, no ligand
[4] = ligand present: flavin mononucleotide, designed as: ON switch for flavin mononucleotide

Sequence	apparent Kd [1] [nM]	apparent Kd [2] [nM]	apparent Kd [3] [nM]	apparent Kd [4] [nM]
GACUUGUUAGGAUAUCUUACUUUUGCAUCAUAGUAACCAUUGGAGAAGGGACAUGAGGAUCACCCAUGUUUGGU	34.7	35		
GAGAAACAUGAGGAUCACCCAUGUGAGGAUAUGCGUACGUUGUCCGUAGGCGACGUGCGCAGAAGGCGCAAAGG	83.9	118		
GAGAAGAGUAUAGGAUAUUAAGAAACAUGAGGAUCACCCAUGUAGUGAGUGUGAGAAGGGUAGGAGGUGGUAGGAGGAUCCAGG			22.3	16.4
GAGCUAUGAGGAUAUGCAUAGAUACGGAUUCGUGUAGUACUACAUGAGGAUCACCCAUGUAGAAGGCGUGGCUG	18.5	20.5		
GAGCUGCAGACAGGAUAUGAGACCGCCACGGUCUCAGAAGGGUCAUGUUCUACAUGAGGAUCACCCAUGUCGGACAGCUCGAAG			140	11.8
GAGGAACAUGAGGAUCACCCAUGUGAGGAUAUGCAUAGUGAGGUAGUAGACGUUGAAUGCAGAAGGUACACUGA	47.6	34.3		
GAGGACUGUGCAGGAUAUACAUGAGGAUCACCCAUGUAGGUCGGUUCGAAAGUAGAAGGGCACGAUUGUCGAUAGCACGCGUGA	97.5	39.2		
GAGGAGCAAGGAUAUACGAGGAUAUGGUAGUUUGUAGAGUGACAUGAGGAUCACCCAUGUAGAAGGUGCGAGGG	64.2	52.9		
GAGGCACAUGAGGAUCACCCAUGUGGGUAUAACAUAGGAUAUCACCAACAAAAUACCCGGUGAGAAGGAUGAUGCC			217	113
GAGUACUGAGGAUAUACAUGAGGAUCACCCAUGUGUUCCAGCUAGGAAACUAGCAAAAGUAGAAGGCAGUACUG	19.5	156		
GAGUAGAAGUUAGGAUAUUGGAUAGGGACGGAAUAAGAAGGAGCAAGACAUGAGGAUCACCCAUGUGUAGAAGAAGAGAUCCUC	448	168		
GAGUCACUAUUAGAACCGAUACGAACAUGAGGAUCACCCAUGUAGGAUAUGCUAAAAGUUGUGUUGCAGAAGGACAUUUAUCGC	9.81	9.06		
GAGUGACAUGAGGAUCACCCAUGUGAGGAUAUCGGACGGACCAAAUUAACAAUUUUUGCGAGAAGGCACAUCGG	59.5	72.4		
GAGUGACGAUUAGGAUAUAUAGUGAUAAUGAUAAUAGAAGGAAUUGACAUGAGGAUCACCCAUGUAGGACUAAUCCAGAGAGAG			64.2	62.2
GAGUGGAAGGCCGCUACAUGAGGAUCACCCAUGUGCUAAGCACAGGAUAUCGCGCGGGCCCGGCGCGAGAAGGGUGACGGCCUU			1010	272
GAGUGGAAGGCCGCUACAUGAGGAUCACCCAUGUGCUAAGCACAGGAUAUCGCGCUAGCCCGGCGCGAGAAGGGUGACGGCCUU			577	276
GAGUGGCAAGGAUAUACAGUGGAGAGGAUGGCAAGAGGUGGACAUGAGGAUCACCCAUGUAGAAGGUGCAGAGA	154	235		
GAUAAAGGAGUAGGAUAUGCACAUGGUAGGCUUAUCUUUAUGGCGACAUGAGGAUCACCCAUGUUGCAGAAGGGCUUCCCAUUG	34	25.9		
GAUAGGAAGUAAGGAUAUAGACAUGAGGAUCACCCAUGUCUGUGCCGCGUGGAUGAAGGGAGUGUCUAGAAGGUACUGCUCUGU	15.5	7.5		
GAUAGGACAGAGAAGGACAUGGCUAGAGAUACUAGCAUAUGAACCUUCACAUGAGGAUCACCCAUGUAGGAUAUCUGUCCUAUC	3.8	4.86		
GAUCAACAUGAGGAUCACCCAUGUGAGGAUAUGAUACUAUGUACUUCGGUACAUAGUAUCAGAAGGCAUAUAAA	44.7	35.2		
GAUCAACAUGAGGAUCACCCAUGUGAGGAUAUGAUACUAUGUACUUCGGUACAUAGUAUCAGAAGGCAUGUAAA	50.1	42.5		
GAUCUCGUAGUGAGGAUAUUGCUCAUAGACAAUAGUAAGAAGGCACAUGAGGAUCACCCAUGUCGAGUGAGGUU	69.9	143		
GAUUAACAUGAGGAUCACCCAUGUCGUUAAAUGGGAGGAUAUACGUGGACCGUAGUCCGCGUAGAAGGCCUAAUUG			144	29.2
GAUUAACAUGAGGAUCACCCAUGUGAGGAUAUGGACUGGCUCACUUUUCGAUUCCCGUCUAGAAGGCGCAUUUU	50.1	50.1		
GAUUAUAAGUAAGGAUAUGUAUAUGAAACAUCUACAGAAGGUACAUGAGGAUCACCCAUGUUCUUGCAGCGUGACUCUGUGAUC	63.6	130		
GAUUCGGGAGGAUAUACAUGAGGAUCACCCAUGUGUUUUUUGUGUGUUAUGUUAUCGUGUAGAAGGUUUGGGUC	144	203		
GAUUGUGAAGGAUAUACUGGAGGAGUGCGAUAGAAGCACGAACAUGAGGAUCACCCAUGUAGAAGGUCAGGAGU	34.5	21.6		

Sequence	apparent Kd [1] [nM]	apparent Kd [2] [nM]	apparent Kd [3] [nM]	apparent Kd [4] [nM]
GCAACGCCUGACAUGAGGAUCACCCAUGUUAGAUUGUUAUGUCAGGAUAUAGUCUAGAAACUAGACUAGAAGGGAUAUGUUGCU			1010	161
GCAAUAGCAUGAGGAUAUGCUGGAGUUUAGACAGCAGAAGGCAUGUCAUAAGACAUGAGGAUCACCCAUGUAGUUACAAUGGCA			26.9	11.3
GCAAUGCCUGACAUGAGGAUCACCCAUGUUAGAUUGUUAUGUCAGGAUAUUGUCUAGAAACUAGACAAGAAGGGAUGCAUUGCU			313	25.1
GCAAUGUGAUAAGGAUAUCCAAUGGCAUCCCUAGGAGAAGGUAUCACAUGAGGAUCACCCAUGUGAAGGACGGGUUAUCGCAAA		211		
GCACAUGGCAUAGGAUAUAGAAGUAUACAUUAUAUAGGUAGUGUCACAACACUAGAAGGAUGAAACAUGAGGAUCACCCAUGUA			16.2	12.3
GCACCAAGAGGAUAUACCGAGGUCAUCUACUUUGCAUAGCGACAUGAGGAUCACCCAUGUAGAAGGUUUGUCGU	95.4	80.6		
GCACCUCUAUUUGAACCGAUACGAACAUGAGGAUCACCCAUGUAGGAUAUGCUAAAAGUUGUGUUGCAGAAGGACAUUUAGUGC	10.7	10.5		
GCACGACAUGUAGGAUAUCGAGCGCCGGGCGCUCGAGAAGGACAUGAGGAUCACCCAUGUAUUCUGAGUGACCGAGGUCGAUGC	31.2	180		
GCACGAGACUAAGGAUAUGGAGUGUCUACAUUAAACAUGAGGAUCACCCAUGUAAAGAGUACGAUUCAGAAGGUAGAGACGUGC			51.5	23.5
GCACGGCAUGUAGGAUAUGCAUAGCAUUGCUAUGCAGAAGGACAUGAGGAUCACCCAUGUAUGUAUUCCAUACAAUUCCCGUGC	5.86	12		
GCACGGUAAGUGAGGAUAUACCUCUGGAUACAGAGGUAGAAGGCACAUGAGGAUCACCCAUGUCCAAGCCGUGC	23.7	103		
GCACGGUAUGUAGGAUAUGCAUAGCAUUGCUAUGCAGAAGGACAUGAGGAUCACCCAUGUAUGUAUUCCAUACUAAUCCCGUGC	5.89	5.79		
GCACGGUUUGUAGGAUAUGCAUAGCAUUGCUAUGCAGAAGGACAUGAGGAUCACCCAUGUAUGUAUUCCAUACAUUUCCCGUGC	5.62	5.63		
GCACGUAGACAGAAGGCGACAUGAGGAUCACCCAUGUUGGCUCGGGUAUGACCAAUCCGCAUGAUCGAGGAUAUGUCCGCGGGC	265	19.2		
GCACUGACAGGAUAUACAUGAGGAUCACCCAUGUGACCCUUAUAGUACUCGCGUACUGGUAGAAGGGUCUGUGC	78.8	558		
GCACUGCGAGGAUAUACAUGAGGAUCACCCAUGUGUCGGCAGCGAUGCCAGUACAAAUGUAGAAGGCGCGUAAA	25.9	114		
GCACUGGAUGUAGGAUAUCAGGACGAUAAGUCCUGAGAAGGACAUGAGGAUCACCCAUGUCCUAAAACCAGUGCAUAUAAUAUA	14.4	16.7		
GCACUUUUAUUUGAACCGAUUCGAACAUGAGGAUCACCCAUGUAGGAUAUGCUAAAAGUUGUGAUGCAGAAGGACAUUAAGUGC	5.94	6.99		
GCAGCAAUCUAAUACAUGAGGAUCACCCAUGUCGAGAGAUAUGAGGAUAUGCAUCUGAAGAAGAUGCAGAAGGCAUUGUGCUGC			10.7	6.48
GCAGCACUUUAAAACAUGAGGAUCACCCAUGUCGAUUGUUAUGAGGAUAUGCAUCGGAUGAAGAUGCAGAAGGCAUUGUGCUGC			7.36	6.23
GCAGCUAAUAUUAUACAUGAGGAUCACCCAUGUUACAUGAGUAAGGAUAUUGAUGAUUAUAUAAACAAGAAGGUACGUAGCUGC			15.7	7.49
GCAGCUAAUGCAGGAUAUCAGCACGUGUAGUGCUGAGAAGGGCACAUGAGGAUCACCCAUGUGAUCAAUCAAUGUUAAUGCUGC	9.43	38.3		
GCAUGGAAAGUGAGGAUAUACCACUGGAUACAGUGGUAGAAGGCACAUGAGGAUCACCCAUGUUUCUACCAUGC	13.4	19.1		
GCAUGGUAUGAGAAGGCAUAUUUAAUCUAACAACAUGUUUACAUGAGGAUCACCCAUGUUACCAAUGAGGAUAUCAUACCGUGC	7.31	7.28		
GCAUUGAUAACAGGAUAUAUGUAUCCUACAUGAGGAUCACCCAUGUAGGUGAUCAGCCGCGAUAAGUAGAAGGGUUAUCAAUGC			18	13.7
GCCAACUCAUGAGGAUAUGGCACCUUAUUGGUGCCAGAAGGCGUGUCAAUUGACAUGAGGAUCACCCAUGUAUUAUAGUUGGCA			446	70.3
GCCAACUUAUGAGGAUAUGGCACCUUAUUGGUGCCAGAAGGCAUGUCAAUUGACAUGAGGAUCACCCAUGUAUUAUAGUUGGCA			700	108
